# HTRA1 inhibitor – blocks human HTRA1 serine peptidase | AID 504803 | inhibition, % at 5.96 µM | actives 0.5% (n = 340,000) | recombinant HTRA1, FP-rhodamine activity-based probe, fluorescence polarization; in the data active = inhibition above about 36%;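 note: 0% = enzyme with DMSO and 100% = wells lacking enzyme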
# TCR CD3 inh – inhibitors of human TCR-CD3 interaction. TAMRA-labeled TCR probe fluorescence, biochemical. inhibition, % at 9.4 µM. actives 0.37% (n = 360,000). AID 651800; in the data active = inhibition above about 19%;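 note: recombinant mutant TCR 2C K166C tagged with TAMRA read by polarization; 0% = receptor in buffer alone and 100% = receptor with positive control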
# mABHD4 FP – inhibits mouse alpha/beta hydrolase domain 4. Q8VD66. purified mABHD4, FP-Rh probe fluorescence polarization. inhibition, % at 8.92 µM. actives 0.54% (n = 370,000);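 active = inhibition exceeding the mean over every tested compound plus 3 SD, cut at about 30% in these data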;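 note: 0% = plate median of compound wells and 100% = S159A mutant with DMSO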
# Target sequence (Q8VD66 whole entry, looked up, the tested form may be a part): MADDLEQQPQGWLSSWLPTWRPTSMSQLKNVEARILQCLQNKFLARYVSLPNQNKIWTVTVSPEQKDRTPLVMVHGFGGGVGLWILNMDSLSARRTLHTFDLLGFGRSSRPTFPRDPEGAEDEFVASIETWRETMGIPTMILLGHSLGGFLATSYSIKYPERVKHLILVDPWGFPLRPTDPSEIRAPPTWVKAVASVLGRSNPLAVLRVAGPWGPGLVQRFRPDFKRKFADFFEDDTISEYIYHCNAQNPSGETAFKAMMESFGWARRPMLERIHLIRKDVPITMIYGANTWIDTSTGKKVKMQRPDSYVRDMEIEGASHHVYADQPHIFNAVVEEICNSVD
#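 Assay system: Wild-type mouse ABHD4 protein | Medium: HEPES pH 7.0 buffer, 150 mM NaCl, 0.01% Pluronic F-127 | Incubation: Enzyme–compound pre-incubation 45 min, then probe 60 min, both 25 °C | Technique: Fluorescence polarization with parallel and perpendicular emission, 525/598 nm | Evaluation: % inhibition of FP-Rh probe binding versus controls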
# PME-1 primary – blocks human protein phosphatase methylesterase 1. Q9Y570. recombinant PME-1, FP-Rh probe fluorescence polarization. inhibition, % at 5.9 µM. actives 0.53% (n = 320,000). AID 2130;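 active = inhibition above the campaign mean of all compounds plus 3 SD, cut at about 26% in these data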;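 note: competitive labeling of PME-1 active site by serine hydrolase directed probe; 0% = PME-1 with DMSO and 100% = wells lacking PME-1 enzyme; inhibitors block probe labeling so polarization falls and inhibition rises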
# SIAE primary – inhibitors of human sialic acid acetylesterase SIAE; SIAE FP-Rh probe binding, fluorescence polarization; inhibition, % at 9.66 µM; actives 0.69% (n = 370,000);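 active = inhibition above a cutoff: mean of compounds within the control limits plus 3 SD of those, cut at about 17% in these data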;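 note: 0% = plate median of compound wells and 100% = probe without SIAE protein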
# Fam108B counter – blocks mouse Fam108B hydrolase in RBBP9 counter-screen | recombinant Fam108B, FP-Rh probe fluorescence polarization | inhibition, % at 9.51 µM | actives 0.33% (n = 300,000);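 active = inhibition above the screen mean inhibition plus 3 SD, computed separately per campaign, cut at about 18% in these data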;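 note: inhibitors lower polarization as less probe binds the enzyme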
# SIAE confirm – confirmation of human SIAE inhibitors; shares compounds with SIAE primary; SIAE FP-Rh activity-based probe, fluorescence polarization; inhibition, % at 9.66 µM; actives 13% (n = 2,300); AID 1117263;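 active = mean inhibition of the replicates above the hit cutoff set in the primary screen, cut at about 17% in these data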;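 note: 0% = SIAE with DMSO and probe and 100% = probe without SIAE; inhibitors lower polarization as more probe stays unbound to SIAE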
# An asterisk follows results filed as active; x = not tested or not shown. Sampled rows, rich in hits. Any-hit rate of the full collection: about 1.8%.
SMILES,HTRA1 inhibitor,TCR CD3 inh,mABHD4 FP,PME-1 primary,SIAE primary,Fam108B counter,SIAE confirm
O=C(/C=C/c1ccccc1)N1CCN(CC(O)COc2ccccc2)CC1 (configuration not stated),-8,0,2,0,19*,-3,0
CC[C@@]1(c2ccccc2)C(=O)N(C(=O)OC)N1C(=O)OC,3,1,-1,3,2,1,x
CCn1cc(C(=O)NCCCOC(C)C)c(=O)c2cc(S(=O)(=O)N3CCOCC3)ccc21,-4,14,-4,4,-4,8,x
CC(=O)Nc1ccc(N2C(C(C)=O)=NN(c3ccc(Cl)cc3)C2c2sccc2C)cc1 (configuration not stated),-6,3,-8,9,21*,4,5
O=C(Nc1nnc(-c2cccs2)o1)c1ccco1,12,-1,2,3,19*,-3,4
CN(C(=O)[C@@H]1CC=C[C@@H]2CCN(C3CCCCC3)C(=O)[C@@H]21)c1ccccc1,x,x,-4,x,-2,x,x
O=c1c2ccccc2[nH]n1[C@@H](Cc1ccccc1)Cn1cc(-c2ccc(-c3ccccc3)cc2)nn1,x,x,-5,x,8,x,x
O=C1C(Cl)=C(N2CCCCC2)C(=O)N1Cc1ccccc1,-10,8,2,-13,18*,-7,1
CN(C)CCN(C(=O)C1CCN(S(=O)(=O)c2cccs2)CC1)c1nc2c(F)cccc2s1,0,-3,4,3,19*,3,-1
O=C1C(NC(=O)N2c3ccccc3C=Cc3ccccc32)CCCCN1Cc1cccc(C(F)(F)F)c1 (configuration not stated),x,x,-14,x,-1,x,x
CCOC(=O)c1c(C)[nH]c(C)c1S(=O)(=O)N1CCN(c2ccc(F)cc2)CC1,-4,-6,1,0,19*,-5,3
COC(=O)[C@]12C[C@H](CC(=O)NCc3cccs3)C(=O)N(CCC3=CCCCC3)C1=C[C@H](C(C)C)O[C@@H]2C1CC1,x,x,-3,x,4,x,x
Cc1ccc(C(=O)N2CCN(Cc3nc4sc5c(c4c(=O)[nH]3)CCCC5)CC2)cc1,-1,1,-5,1,-7,1,x
C=CCOc1ccc(C=CC(=O)c2c(O)c(OC)c(OC)c(OC)c2OC)cc1,-11,-5,4,x,9,x,x
Oc1ccccc1N=Nc1nc(-c2ccccc2)c(-c2ccccc2)[nH]1,14,0,10,35*,17*,17,-3
O=C(c1ccccc1Oc1ccccc1)N1CCC(Oc2cccnc2)CC1,x,x,-1,x,20*,x,1
CC(C)(C)C(=O)OC12CCCN(C1)/C(=C/c1ccc(C#N)cc1)C2 (configuration not stated),x,x,4,x,39*,x,1
O=C1NC(=Nc2ccccc2)S/C1=C\C=C\c1ccco1,18,9,21,9,24*,10,1
COc1cccc(CNC(=O)CCC(=O)n2ncc3cc(C)ccc32)c1OC,1,3,6,2,0,-3,x
C/C(=N\Nc1nc2ccccc2[nH]1)c1cc2ccccc2o1,8,-4,29,15,24*,14,16
C[C@H](CO)N1C[C@H](C)[C@@H](CN(C)S(C)(=O)=O)Oc2ccc(NC(=O)Nc3ccc(C(F)(F)F)cc3)cc2C1=O,-10,4,-11,x,-20,x,x
O=C(NC1CCCCN(Cc2ccc(Cl)cc2)C1=O)c1ccccn1 (configuration not stated),x,x,-1,x,-4,x,x
COC(=O)C1CN(C2CCCC2)CCS(=O)(=O)N1Cc1cn(Cc2ccccc2)nn1 (configuration not stated),x,x,7,x,0,x,x
c1ccc(-c2nnc(-c3ccccn3)c(-c3ccccn3)n2)nc1,x,3,-4,1,6,-3,x
Cc1cc(C)nc(SCCC(=O)Nc2ccccc2)n1,4,-3,1,-1,1,-2,x
SMILES,HTRA1 inhibitor,TCR CD3 inh,mABHD4 FP,PME-1 primary,SIAE primary,Fam108B counter,SIAE confirm
CC(Sc1nnc(Nc2ccccc2)s1)C(=O)Nc1nc(-c2ccccc2)cs1 (configuration not stated),-18,-1,-3,-21,22*,-12,5
CC(C)CN1C(=O)N2CCc3ccccc3C2CS1(=O)=O (configuration not stated),x,x,1,x,-2,x,x
COc1ccc(C(=O)OCCN(C)C2CN(Cc3cn(Cc4cccc(F)c4)nn3)S(=O)(=O)C2)cc1OC (configuration not stated),x,x,1,x,5,x,x
COc1ccccc1C(=O)N1CCC(Oc2cccnc2)CC1,x,x,5,x,1,x,x
O=C(NCCO)c1cccc(Nc2nc(-c3ccccc3)c3cc(Cl)ccc3n2)c1,-59,2,-15,-17,21*,-7,-29
Cn1cnc(S(=O)(=O)Nc2ccccc2C(=O)NCC2CC2)c1,2,4,6,-2,17*,3,4
O=C(c1ccc(Cn2c(=S)[nH]c3ccccc3c2=O)cc1)N1CCN(c2ccccn2)CC1,-18,-4,3,-11,23*,-3,1
CC(C)N1Cc2nnn(Cc3ccccc3)c2-c2ccccc2S1(=O)=O,x,x,-3,x,-1,x,x
Cc1ccc(/C=N\NC(=O)/C(=C\Nc2nccc(C)n2)NC(=O)c2ccccc2)cc1,-7,3,10,11,18*,2,7
CCN(Cc1cn(Cc2ccc(C)cc2)nn1)S(=O)(=O)c1ccccc1Br,x,x,0,x,2,x,x
CC1CCC2(CCC(=O)N2CCCOC(=O)NC(C)(C)C)CC1 (configuration not stated),x,x,0,x,47*,x,-5
O=C(NC1CCCCN(Cc2cccc(Cl)c2)C1=O)c1ccc(-c2ccccc2)cc1 (configuration not stated),x,x,0,x,-1,x,x
Cc1cc(SCC(=O)N/N=C/c2ccc(O)cc2O)nc2ccccc12,0,2,-2,8,23*,7,-8
Cc1ccccc1P(=O)(CO)c1ccccc1C,1,-10,1,0,178*,-5,3
CCCS(=O)(=O)NC(=O)C1(C)CCCN(C(=O)c2ccncc2)C1 (configuration not stated),x,-10,7,x,0,x,x
Clc1ccc(/C=N/Nc2ncnc3ccccc23)cc1Cl,2,3,-2,15,27*,11,-23
CS(=O)(=O)N1CCC(c2noc(-c3ccc(C(F)(F)F)cc3)n2)CC1,-4,-1,-2,-2,28*,2,-1
CC(CCN1CCC(C(O)(c2ccccc2)c2ccccc2)CC1)Oc1ccccc1C#N (configuration not stated),x,x,3,x,0,x,x
Cc1ccc([N+](=O)[O-])cc1N=Nc1c(C)[nH]n(C(N)=S)c1=O,3,-4,-2,0,0,2,x
Cn1nnnc1SCC(=O)Nc1ccc(C(=O)N2CCN(Cc3ccccc3F)CC2)cc1,-4,4,5,1,18*,x,5
CC1(NC(=O)Nc2cccc3ccccc23)CCS(=O)(=O)C1 (configuration not stated),4,3,-10,7,22*,4,1

# From PubChem BioAssay
